Drawing on ChEMBL document CHEMBL5108074 (J Med Chem, 2022), this text covers microsomal intrinsic clearance, t1/2 and IC50 for 1 compound.

Where only a bound is given, the exact number is not on record here.

Data set [1] in a line: Metabolic stability in human liver microsomes assessed as intrinsic clearance per mg of protein measured upto 60 mins in presence of NADPH regenerating system by LC-MS/MS analysis. In kind it is ADME, Microsome. To be noted: microsomes, 1 h.
A short description of data set [2]: Half life in Sprague-Dawley rat at 10 mg/kg, po and 1 mg/kg, iv measured upto 24 hrs by LC-MS analysis. To be noted: in vivo. In kind it is ADME, organism-based. In outline:
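Male Sprague-Dawley rats, two per route, single dose. IV: 1 mg/kg given as 1 mL/kg of a nominal 1 mg/mL formulation in vehicle. PO: 10 mg/kg given as 5 mL/kg of a 2 mg/mL formulation. PK parameters from noncompartmental analysis. Clearance expressed relative to rat liver blood flow of 80 mL/min/kg.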

The target in a further data set is T1, Cytochrome P450 1A2 (Homo sapiens, UniProt P05177).
T1 sequence (P05177 whole entry): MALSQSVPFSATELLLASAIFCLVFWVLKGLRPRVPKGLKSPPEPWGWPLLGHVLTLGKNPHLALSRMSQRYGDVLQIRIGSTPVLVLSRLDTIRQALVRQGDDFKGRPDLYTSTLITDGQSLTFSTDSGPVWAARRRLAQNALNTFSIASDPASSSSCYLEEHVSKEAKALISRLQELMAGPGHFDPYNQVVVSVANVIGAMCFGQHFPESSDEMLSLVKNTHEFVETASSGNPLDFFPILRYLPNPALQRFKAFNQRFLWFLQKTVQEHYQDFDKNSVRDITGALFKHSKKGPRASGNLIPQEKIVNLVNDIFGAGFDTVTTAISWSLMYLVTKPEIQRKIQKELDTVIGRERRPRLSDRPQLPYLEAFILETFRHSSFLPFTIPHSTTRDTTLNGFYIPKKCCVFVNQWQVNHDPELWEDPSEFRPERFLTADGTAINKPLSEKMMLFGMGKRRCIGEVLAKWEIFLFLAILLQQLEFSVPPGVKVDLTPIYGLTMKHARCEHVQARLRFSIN
Nature of the data set: Inhibition of CYP1A2 in human liver microsomes assessed as reduction in acetaminophen metabolite formation incubated for 30 mins in presence of NADPH by LC-MS/MS analysis. In kind it is ADME, Microsome.

The target of a further data set is Cytochrome P450 2C9 (Homo sapiens, UniProt P11712). The data set can be described thus: Inhibition of CYP2C9 in human liver microsomes assessed as reduction in 4 hydroxy-diclofenac metabolite formation incubated for 30 mins in presence of NADPH by LC-MS/MS analysis. In kind it is ADME, Microsome.
Cytochrome P450 2C9, sequence (P11712 whole entry): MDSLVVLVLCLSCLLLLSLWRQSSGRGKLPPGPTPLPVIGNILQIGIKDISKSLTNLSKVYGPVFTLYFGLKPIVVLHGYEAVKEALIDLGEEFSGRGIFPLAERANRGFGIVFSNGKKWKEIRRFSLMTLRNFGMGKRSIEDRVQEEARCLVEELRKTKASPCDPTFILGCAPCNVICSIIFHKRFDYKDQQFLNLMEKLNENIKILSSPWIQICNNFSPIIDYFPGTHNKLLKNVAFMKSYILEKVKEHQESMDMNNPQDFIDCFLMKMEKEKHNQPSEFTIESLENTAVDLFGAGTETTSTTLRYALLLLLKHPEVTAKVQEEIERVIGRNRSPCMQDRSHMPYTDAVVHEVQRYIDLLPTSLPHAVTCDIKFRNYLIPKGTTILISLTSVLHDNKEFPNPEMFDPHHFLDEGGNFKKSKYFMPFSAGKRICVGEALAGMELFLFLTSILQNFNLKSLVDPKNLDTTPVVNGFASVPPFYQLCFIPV
In another data set the target is Kallikrein-1 (Homo sapiens, UniProt P06870). The data set can be described thus: Inhibition of human KLK1 preincubated for 5 mins followed by substrate addition by fluorometer analysis.
Kallikrein-1, sequence (P06870 whole entry): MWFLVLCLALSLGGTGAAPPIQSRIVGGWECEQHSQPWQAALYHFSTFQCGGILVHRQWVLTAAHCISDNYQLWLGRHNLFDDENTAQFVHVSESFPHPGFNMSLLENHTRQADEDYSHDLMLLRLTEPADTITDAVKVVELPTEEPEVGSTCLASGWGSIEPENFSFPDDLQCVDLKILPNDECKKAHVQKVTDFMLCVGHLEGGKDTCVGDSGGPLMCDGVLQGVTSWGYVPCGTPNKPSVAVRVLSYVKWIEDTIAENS
Another data set has as its target Plasminogen (Homo sapiens, UniProt P00747). The data set can be described thus: Inhibition of human plasmin preincubated for 5 mins followed by substrate addition by fluorometer analysis. The essentials:
(§1)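 Each protease (commercial, typically purified from human plasma) was preincubated with inhibitor for 5 min, then a fluorogenic substrate specific to that enzyme was added. Cleavage was followed kinetically by fluorometry. IC50 came from a four-parameter logistic fit to the normalized rate of fluorescence increase.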

A further data set deals with Beta-secretase 1 (Homo sapiens, UniProt P56817). The data set can be described thus: Inhibition of human beta-secretase 1 preincubated for 5 mins followed by substrate addition by fluorometer analysis.
Beta-secretase 1, sequence (P56817 whole entry): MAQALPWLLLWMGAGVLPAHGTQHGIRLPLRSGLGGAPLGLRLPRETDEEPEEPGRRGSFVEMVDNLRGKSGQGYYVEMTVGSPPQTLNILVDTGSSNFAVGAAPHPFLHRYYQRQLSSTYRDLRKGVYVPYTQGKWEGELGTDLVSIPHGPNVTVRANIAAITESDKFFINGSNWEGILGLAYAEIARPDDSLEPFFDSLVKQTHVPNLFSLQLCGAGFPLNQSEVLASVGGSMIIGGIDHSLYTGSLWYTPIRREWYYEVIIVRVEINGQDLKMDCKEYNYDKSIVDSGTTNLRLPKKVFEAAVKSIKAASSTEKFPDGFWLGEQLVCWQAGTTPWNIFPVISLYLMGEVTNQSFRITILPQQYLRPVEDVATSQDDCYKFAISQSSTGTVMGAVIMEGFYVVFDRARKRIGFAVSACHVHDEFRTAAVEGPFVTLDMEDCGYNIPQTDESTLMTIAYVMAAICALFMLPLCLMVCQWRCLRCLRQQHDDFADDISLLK
Another data set has as its target Cathepsin D (Homo sapiens, UniProt P07339). Nature of the data set: Inhibition of human Cathepsin D preincubated for 5 mins followed by substrate addition by fluorometer analysis.
Data set [3] has as its target Tissue-type plasminogen activator (Homo sapiens, UniProt P00750). The data set can be described thus: Inhibition of human tissue plasminogen activator preincubated for 5 mins followed by substrate addition by fluorometer analysis. In outline:
as §1

Cathepsin D, sequence (P07339 65-162 limits assumed): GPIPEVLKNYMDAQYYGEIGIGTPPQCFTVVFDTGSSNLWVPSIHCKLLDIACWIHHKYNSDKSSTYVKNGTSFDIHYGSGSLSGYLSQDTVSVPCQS
Cathepsin D, sequence (P07339 169-412 limits assumed): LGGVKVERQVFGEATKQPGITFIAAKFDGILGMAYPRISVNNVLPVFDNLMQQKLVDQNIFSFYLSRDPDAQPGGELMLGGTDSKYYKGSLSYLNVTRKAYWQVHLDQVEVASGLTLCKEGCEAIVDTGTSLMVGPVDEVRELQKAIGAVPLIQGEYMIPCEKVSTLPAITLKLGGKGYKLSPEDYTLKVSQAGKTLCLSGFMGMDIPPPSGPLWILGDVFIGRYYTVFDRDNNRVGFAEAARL
Plasminogen, sequence (P00747 97-580 limits assumed): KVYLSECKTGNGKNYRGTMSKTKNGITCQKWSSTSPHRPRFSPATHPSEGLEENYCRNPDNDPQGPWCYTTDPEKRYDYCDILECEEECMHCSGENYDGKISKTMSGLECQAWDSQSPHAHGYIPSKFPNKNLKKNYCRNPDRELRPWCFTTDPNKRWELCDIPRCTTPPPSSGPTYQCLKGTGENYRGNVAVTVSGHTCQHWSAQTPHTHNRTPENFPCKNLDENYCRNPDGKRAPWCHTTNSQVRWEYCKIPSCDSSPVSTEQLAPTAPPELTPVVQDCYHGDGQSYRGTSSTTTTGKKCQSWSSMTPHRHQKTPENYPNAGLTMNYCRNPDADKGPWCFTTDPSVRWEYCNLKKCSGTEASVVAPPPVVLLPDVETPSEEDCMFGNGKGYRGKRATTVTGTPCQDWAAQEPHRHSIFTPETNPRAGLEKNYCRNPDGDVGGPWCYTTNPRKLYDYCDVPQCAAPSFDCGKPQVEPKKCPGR
Plasminogen, sequence (P00747 581-810 limits assumed): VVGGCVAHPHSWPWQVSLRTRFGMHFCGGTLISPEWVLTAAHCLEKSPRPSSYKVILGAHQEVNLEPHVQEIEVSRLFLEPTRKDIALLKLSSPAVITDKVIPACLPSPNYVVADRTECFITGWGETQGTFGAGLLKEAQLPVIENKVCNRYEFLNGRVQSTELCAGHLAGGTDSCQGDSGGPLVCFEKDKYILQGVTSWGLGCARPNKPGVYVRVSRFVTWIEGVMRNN
Tissue-type plasminogen activator, sequence (P00750 whole entry): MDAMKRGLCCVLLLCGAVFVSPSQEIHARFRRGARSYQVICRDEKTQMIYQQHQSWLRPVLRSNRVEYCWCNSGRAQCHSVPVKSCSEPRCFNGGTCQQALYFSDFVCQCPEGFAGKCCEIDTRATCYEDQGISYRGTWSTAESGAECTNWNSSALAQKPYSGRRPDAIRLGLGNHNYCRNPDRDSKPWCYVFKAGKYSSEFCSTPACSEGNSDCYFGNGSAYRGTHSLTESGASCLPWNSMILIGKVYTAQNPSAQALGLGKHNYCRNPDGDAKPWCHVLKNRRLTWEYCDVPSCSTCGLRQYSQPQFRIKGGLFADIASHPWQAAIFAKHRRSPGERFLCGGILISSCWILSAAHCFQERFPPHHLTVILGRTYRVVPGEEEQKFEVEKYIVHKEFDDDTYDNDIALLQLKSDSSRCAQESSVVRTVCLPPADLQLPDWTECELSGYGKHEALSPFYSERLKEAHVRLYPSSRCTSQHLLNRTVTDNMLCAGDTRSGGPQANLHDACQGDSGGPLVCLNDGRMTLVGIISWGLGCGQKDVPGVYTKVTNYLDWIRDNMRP

For the compound `COCc1nn(Cc2ccc(Cn3ccccc3=O)cc2)cc1C(=O)NCc1nccc(OC)c1F` [SEBETRALSTAT], the microsomal intrinsic clearance in data set [1] is 14 µL/min. The same compound had a t1/2 in data set [2] of 1 h. In addition, the IC50 at Cytochrome P450 1A2 is greater than 25 µM; at Cytochrome P450 2C9 it was greater than 25 µM; on Kallikrein-1, greater than 40 µM; against Plasminogen, greater than 40 µM; at Beta-secretase 1, greater than 10 µM; against Cathepsin D, greater than 10 µM. In data set [3], the IC50 was greater than 10 µM.
